# Measurements from different studies.
# Compare with care: the assays were run in different laboratories.
# Target: Serine/threonine-protein kinase 16 (STK16, Homo sapiens, UniProt O75716)
Compound,read-out,action,method,concentration,measurement,result
O=c1[nH]c2ccccc2n1C1CCN(Cc2ccc(-c3[nH]c4cc5ncnc5cc4nc3-c3ccccc3)cc2)CC1,cell-free assay,,,0.5 µM,remaining signal,99.5%
Cn1cc(-c2cc(F)cc(N3CCn4c(cc5c4CCCC5)C3=O)c2CO)cc(Nc2ccc(N3CCN(C4COC4)CC3)cn2)c1=O,enzyme activity,inhibitor,,0.1 µM,inhibition,10%
COc1ncccc1-c1cnn2ccc(N3CCN(C(=O)OC(C)C)CC3)nc12,binding,,competition with immobilised ligand,1 µM,remaining binding,55%
COc1cc(Nc2ncc(F)c(Nc3ccc4c(n3)NC(=O)C(C)(C)O4)n2)cc(OC)c1OC,binding,,competition with immobilised ligand,10 µM,inhibition,100%
Nc1ncc(-c2nc(N3CCOCC3)nc(N3CCOCC3)n2)c(C(F)F)n1,binding,,competition with immobilised ligand,10 µM,remaining binding,56%
CC(C)(C)c1cc(C=C(C#N)C#N)cc(Br)c1O,enzyme activity,inhibitor,,0.5 µM,remaining activity,99.2%
Cn1cc(-c2cccc(N3CCc4c(sc5c4CC(C)(C)C5)C3=O)c2CO)cc(Nc2ccncn2)c1=O,enzyme activity,inhibitor,,1 µM,inhibition,-3%
Cc1nn(C)cc1-c1nc2c(N3CCN(Cc4ccc(Cl)cc4)CC3)c(Cl)cnc2[nH]1,binding,,competition with immobilised ligand,1 µM,remaining binding,18%
Cn1cncc1[C@@](O)(COc1ccc(C#N)cc1-c1ccc(OC(F)(F)F)cc1)c1ccc(C#N)cc1,cell-free assay,,competition with immobilised ligand,1 µM,remaining binding,99%
